Data reported in ChEMBL document CHEMBL2424619, “Small-molecule ligands of methyl-lysine binding proteins: optimization of selectivity for L3MBTL3” (J Med Chem, 2013).

Key:
[1] = biological target: Lysine-specific demethylase 5A (Homo sapiens, UniProt P29375); assay: Inhibition of JARID1A (unknown origin) after 30 mins by AlphaScreen assay
Method in brief: (§1)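 AlphaScreen competition with histone peptide. Compounds in 3-fold, 10-point dilutions, top 10 or 30 μM; buffer 20 mM Tris pH 8.0, 25 mM NaCl, 2 mM DTT, 0.05% Tween-20. Protein-peptide mix 30 min RT, then streptavidin donor plus nickel-chelate acceptor beads (GST acceptor beads for GST-tagged PHF23, JARID1A) 30 min RT dark. […] Protein-free His6-biotin peptide counterscreen.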

PHD finger protein 23 = PHD finger protein 23 (Homo sapiens, UniProt Q9BUL5); assay: Inhibition of PHF23 (unknown origin) after 30 mins by AlphaScreen assay
PHD finger protein 23, sequence (Q9BUL5 whole entry): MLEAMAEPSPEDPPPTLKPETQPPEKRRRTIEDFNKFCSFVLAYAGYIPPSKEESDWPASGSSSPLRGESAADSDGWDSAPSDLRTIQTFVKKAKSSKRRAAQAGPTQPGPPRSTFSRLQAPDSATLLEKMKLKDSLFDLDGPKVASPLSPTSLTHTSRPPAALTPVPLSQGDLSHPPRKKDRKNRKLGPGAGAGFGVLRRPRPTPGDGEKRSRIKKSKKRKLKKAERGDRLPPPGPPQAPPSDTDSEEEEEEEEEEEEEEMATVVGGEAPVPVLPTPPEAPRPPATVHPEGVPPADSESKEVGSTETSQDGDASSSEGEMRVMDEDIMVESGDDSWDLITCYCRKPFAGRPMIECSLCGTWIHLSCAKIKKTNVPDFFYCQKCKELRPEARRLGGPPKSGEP
Method in brief: (§2)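 AlphaScreen competition with histone peptide. Compounds in 3-fold, 10-point dilutions, top 10 or 30 μM; buffer 20 mM Tris pH 8.0, 25 mM NaCl, 2 mM DTT, 0.05% Tween-20. Protein-peptide mix 30 min RT, then streptavidin donor plus nickel-chelate acceptor beads (GST acceptor beads for GST-tagged PHF23, JARID1A) 30 min RT dark. Protein-free His6-biotin peptide counterscreen.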

TP53-binding protein 1 = TP53-binding protein 1 (Homo sapiens, UniProt Q12888); assay: Inhibition of 53BP1 (unknown origin) after 30 mins by AlphaScreen assay; method in brief: as §1
TP53-binding protein 1, sequence (Q12888 whole entry, the tested form may be a part): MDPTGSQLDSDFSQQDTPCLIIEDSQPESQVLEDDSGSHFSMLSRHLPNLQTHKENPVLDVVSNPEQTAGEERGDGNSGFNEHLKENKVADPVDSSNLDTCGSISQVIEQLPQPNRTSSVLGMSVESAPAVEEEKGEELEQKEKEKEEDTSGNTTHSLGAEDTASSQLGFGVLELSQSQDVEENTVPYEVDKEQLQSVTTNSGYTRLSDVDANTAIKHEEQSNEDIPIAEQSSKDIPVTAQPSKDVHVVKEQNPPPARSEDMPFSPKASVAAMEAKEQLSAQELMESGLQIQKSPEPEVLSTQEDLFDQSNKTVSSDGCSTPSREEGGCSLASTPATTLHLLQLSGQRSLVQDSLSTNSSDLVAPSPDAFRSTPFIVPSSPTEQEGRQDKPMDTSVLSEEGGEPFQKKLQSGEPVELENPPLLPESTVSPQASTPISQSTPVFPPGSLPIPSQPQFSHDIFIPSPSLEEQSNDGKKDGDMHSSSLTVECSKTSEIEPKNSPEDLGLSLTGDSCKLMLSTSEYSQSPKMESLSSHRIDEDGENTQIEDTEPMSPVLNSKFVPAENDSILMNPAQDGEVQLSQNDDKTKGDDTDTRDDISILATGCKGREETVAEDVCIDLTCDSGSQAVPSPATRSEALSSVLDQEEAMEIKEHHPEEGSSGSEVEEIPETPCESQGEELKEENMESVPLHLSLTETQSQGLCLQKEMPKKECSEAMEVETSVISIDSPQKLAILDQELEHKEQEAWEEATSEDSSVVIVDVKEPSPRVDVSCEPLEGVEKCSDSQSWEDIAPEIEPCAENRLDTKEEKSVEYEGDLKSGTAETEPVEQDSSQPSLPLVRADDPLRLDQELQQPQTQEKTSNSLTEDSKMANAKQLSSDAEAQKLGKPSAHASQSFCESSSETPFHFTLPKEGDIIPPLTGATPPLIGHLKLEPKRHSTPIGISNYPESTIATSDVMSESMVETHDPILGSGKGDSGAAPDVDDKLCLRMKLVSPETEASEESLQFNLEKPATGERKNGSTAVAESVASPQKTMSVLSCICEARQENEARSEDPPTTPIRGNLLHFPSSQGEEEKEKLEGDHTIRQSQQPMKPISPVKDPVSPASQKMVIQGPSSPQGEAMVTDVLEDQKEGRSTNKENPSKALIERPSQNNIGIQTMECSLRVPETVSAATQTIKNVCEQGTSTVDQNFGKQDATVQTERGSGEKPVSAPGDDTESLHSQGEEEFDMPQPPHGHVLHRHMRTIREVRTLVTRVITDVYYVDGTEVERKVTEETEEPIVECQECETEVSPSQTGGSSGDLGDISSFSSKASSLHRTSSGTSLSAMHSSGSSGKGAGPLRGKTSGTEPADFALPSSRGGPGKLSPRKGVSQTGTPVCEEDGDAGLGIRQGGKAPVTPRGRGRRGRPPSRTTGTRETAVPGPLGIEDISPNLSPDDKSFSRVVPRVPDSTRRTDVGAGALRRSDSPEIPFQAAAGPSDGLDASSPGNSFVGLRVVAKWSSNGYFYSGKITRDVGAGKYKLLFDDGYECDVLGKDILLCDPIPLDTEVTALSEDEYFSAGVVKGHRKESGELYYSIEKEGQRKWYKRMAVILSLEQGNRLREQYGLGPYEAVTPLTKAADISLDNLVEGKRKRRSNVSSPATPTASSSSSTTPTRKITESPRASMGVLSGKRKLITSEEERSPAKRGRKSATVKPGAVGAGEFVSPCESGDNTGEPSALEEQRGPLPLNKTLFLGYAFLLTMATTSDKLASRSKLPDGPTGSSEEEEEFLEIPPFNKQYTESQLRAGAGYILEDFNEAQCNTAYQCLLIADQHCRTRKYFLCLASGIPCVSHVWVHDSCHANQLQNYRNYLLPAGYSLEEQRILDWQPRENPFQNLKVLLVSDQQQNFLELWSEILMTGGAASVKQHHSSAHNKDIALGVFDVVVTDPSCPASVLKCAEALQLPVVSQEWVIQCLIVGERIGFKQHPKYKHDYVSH

[2] = biological target: MBT domain-containing protein 1 (Homo sapiens, UniProt Q05BQ5); assay: Inhibition of MBTD1 (unknown origin) after 30 mins by AlphaScreen assay; method in brief: as §2
MBT domain-containing protein 1, sequence (Q05BQ5 whole entry, the tested form may be a part): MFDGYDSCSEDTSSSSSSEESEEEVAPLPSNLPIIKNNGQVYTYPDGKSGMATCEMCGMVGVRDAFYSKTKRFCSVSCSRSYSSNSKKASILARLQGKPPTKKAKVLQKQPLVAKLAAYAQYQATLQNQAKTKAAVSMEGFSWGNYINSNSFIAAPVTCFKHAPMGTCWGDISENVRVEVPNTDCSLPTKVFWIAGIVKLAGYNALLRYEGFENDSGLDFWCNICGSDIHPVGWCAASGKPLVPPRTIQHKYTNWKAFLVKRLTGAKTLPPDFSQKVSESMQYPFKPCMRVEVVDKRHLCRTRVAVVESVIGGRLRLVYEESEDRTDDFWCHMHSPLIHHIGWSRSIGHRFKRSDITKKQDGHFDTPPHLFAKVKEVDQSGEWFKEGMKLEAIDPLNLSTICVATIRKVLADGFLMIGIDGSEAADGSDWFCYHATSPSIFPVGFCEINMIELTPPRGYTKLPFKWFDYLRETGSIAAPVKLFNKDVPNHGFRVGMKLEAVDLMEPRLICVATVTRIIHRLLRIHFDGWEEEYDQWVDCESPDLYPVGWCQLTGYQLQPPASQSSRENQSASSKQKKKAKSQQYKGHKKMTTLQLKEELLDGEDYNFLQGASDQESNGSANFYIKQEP

[3] = biological target: T1, Scm-like with four MBT domains protein 1 (Homo sapiens, UniProt Q9UHJ3); assay: Inhibition of SFMBT1 (unknown origin) after 30 mins by AlphaScreen assay; method in brief: as §1
T1 sequence (Q9UHJ3 whole entry): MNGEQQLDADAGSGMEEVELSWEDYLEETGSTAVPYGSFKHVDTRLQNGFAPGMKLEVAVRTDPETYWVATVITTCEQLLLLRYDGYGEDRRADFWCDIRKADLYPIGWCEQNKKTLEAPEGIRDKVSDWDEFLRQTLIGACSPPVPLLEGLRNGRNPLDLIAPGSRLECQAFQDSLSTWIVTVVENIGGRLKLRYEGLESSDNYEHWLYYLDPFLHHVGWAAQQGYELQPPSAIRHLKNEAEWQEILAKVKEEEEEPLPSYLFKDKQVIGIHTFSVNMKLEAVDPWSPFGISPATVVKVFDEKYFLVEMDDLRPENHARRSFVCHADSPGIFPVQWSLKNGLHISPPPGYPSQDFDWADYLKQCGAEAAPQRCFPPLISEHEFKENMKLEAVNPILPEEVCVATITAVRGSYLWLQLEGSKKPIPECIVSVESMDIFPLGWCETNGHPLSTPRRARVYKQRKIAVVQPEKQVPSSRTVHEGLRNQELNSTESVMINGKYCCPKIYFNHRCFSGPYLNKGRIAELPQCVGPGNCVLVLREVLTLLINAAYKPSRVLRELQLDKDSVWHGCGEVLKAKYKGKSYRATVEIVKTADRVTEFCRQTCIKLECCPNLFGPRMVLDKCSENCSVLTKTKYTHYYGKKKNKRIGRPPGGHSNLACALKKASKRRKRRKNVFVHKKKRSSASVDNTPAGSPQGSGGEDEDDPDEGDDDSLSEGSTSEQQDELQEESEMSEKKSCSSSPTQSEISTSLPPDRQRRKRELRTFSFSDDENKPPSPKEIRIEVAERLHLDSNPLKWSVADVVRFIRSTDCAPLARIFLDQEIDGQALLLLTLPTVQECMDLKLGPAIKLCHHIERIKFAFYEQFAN

[4] = biological target: T2, Lethal(3)malignant brain tumor-like protein 4 (Homo sapiens, UniProt Q8NA19); assay: Inhibition of L3MBTL4 (unknown origin) after 30 mins by AlphaScreen assay; method in brief: as §2
T2 sequence (Q8NA19 whole entry): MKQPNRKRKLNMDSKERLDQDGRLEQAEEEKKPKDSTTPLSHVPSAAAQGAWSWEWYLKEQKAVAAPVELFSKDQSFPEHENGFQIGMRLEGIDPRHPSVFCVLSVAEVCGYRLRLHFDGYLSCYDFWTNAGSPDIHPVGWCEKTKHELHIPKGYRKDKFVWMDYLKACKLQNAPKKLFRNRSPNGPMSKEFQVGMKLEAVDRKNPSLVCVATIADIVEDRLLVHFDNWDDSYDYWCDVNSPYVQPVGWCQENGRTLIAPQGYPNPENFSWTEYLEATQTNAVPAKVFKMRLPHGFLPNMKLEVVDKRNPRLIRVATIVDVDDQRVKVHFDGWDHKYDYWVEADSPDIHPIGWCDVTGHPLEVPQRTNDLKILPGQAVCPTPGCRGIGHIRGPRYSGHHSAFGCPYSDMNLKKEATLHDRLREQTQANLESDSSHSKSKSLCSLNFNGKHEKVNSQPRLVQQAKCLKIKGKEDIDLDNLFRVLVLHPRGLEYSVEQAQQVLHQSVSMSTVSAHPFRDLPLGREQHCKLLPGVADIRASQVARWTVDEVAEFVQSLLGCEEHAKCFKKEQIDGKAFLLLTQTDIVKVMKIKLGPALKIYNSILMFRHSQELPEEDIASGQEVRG

[5] = biological target: T3, Lethal(3)malignant brain tumor-like protein 3 (Homo sapiens, UniProt Q96JM7); assay: Inhibition of L3MBTL3 (unknown origin) after 30 mins by AlphaScreen assay; method in brief: as §2
T3 sequence (Q96JM7 whole entry): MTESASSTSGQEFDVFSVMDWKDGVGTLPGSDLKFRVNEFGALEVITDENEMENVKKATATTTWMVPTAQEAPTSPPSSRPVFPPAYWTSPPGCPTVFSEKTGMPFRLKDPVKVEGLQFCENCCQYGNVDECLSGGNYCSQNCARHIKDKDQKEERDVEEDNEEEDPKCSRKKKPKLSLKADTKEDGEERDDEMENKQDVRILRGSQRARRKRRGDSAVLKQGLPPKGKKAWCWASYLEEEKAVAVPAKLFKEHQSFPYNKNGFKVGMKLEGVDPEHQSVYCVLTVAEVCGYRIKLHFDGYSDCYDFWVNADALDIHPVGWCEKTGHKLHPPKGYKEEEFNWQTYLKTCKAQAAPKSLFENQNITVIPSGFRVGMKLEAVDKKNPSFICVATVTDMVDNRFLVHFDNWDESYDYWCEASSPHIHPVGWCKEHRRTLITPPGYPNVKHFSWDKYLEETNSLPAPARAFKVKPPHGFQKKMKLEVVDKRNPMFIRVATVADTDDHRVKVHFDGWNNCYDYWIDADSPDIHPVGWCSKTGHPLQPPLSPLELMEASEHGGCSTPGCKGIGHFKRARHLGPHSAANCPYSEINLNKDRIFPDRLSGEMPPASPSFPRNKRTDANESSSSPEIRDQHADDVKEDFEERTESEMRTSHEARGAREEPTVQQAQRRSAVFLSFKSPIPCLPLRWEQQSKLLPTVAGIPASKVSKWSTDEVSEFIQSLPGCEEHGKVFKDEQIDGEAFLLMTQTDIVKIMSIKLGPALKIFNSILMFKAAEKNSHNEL

[6] = biological target: T3, Lethal(3)malignant brain tumor-like protein 3; assay: Inhibition of L3MBTL3 (unknown origin) using H4K20me2 as substrate after 30 mins by LNCE-TR-FRET assay

Lysine-specific demethylase 5A, sequence (P29375 whole entry): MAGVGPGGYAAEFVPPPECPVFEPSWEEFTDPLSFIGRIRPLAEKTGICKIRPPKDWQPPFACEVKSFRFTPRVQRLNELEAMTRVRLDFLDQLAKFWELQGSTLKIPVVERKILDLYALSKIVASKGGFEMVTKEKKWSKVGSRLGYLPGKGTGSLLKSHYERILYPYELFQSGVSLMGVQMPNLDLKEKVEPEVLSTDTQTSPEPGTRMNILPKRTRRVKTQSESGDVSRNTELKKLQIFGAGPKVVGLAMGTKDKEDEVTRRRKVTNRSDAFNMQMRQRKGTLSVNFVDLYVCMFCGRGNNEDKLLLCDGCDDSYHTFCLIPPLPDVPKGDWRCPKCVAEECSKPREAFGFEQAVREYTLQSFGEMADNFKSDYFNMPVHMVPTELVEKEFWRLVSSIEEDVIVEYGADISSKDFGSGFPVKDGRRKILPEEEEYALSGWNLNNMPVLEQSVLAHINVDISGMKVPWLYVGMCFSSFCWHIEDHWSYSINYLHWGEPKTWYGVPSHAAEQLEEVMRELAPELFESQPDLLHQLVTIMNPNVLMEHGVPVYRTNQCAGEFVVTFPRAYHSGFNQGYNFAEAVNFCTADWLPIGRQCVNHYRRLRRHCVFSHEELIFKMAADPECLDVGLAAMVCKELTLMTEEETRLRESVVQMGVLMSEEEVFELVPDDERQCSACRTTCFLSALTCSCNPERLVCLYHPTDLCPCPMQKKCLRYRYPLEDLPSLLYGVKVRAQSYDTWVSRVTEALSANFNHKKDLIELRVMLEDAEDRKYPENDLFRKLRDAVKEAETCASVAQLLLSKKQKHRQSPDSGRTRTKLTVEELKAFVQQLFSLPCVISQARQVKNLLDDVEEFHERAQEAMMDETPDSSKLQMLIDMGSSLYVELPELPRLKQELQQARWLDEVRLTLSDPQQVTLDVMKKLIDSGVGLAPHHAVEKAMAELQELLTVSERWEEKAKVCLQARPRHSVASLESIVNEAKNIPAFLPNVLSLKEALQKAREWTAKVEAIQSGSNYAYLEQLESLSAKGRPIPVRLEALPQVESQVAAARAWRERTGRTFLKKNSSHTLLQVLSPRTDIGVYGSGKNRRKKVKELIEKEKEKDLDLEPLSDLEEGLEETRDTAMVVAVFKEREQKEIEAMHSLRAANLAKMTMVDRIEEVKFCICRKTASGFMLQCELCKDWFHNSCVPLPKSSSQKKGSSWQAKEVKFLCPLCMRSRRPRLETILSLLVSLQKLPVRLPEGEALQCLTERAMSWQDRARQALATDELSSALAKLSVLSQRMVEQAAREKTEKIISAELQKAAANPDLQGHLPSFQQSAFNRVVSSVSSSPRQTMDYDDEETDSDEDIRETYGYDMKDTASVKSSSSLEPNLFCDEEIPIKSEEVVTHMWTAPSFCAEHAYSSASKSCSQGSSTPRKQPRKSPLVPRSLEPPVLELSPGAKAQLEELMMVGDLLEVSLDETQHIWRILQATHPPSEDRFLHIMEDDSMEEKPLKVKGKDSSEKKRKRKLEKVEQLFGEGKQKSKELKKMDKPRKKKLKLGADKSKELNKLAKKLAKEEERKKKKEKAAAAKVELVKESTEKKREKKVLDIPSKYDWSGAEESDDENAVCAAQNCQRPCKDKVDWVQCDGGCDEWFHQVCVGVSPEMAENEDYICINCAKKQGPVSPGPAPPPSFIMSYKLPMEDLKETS

Compound: O=C(c1ccc(C(=O)N2CCC(N3CCCC3)CC2)c([N+](=O)[O-])c1)N1CCC(N2CCCC2)CC1
- IC50 [1]: > 10 µM
- IC50 (PHD finger protein 23): > 10 µM
- IC50 (TP53-binding protein 1): > 10 µM
- IC50 [2]: > 10 µM
- IC50 [3]: > 10 µM
- IC50 [4]: > 10 µM
- IC50 [5]: 0.16 µM
- IC50 [6]: 0.088 µM

Compound: O=C(c1ccc(C(=O)N2CCC(C3CCCN3)CC2)cc1)N1CCC(C2CCCN2)CC1 (stereo not given)
- IC50 [1]: > 10 µM
- IC50 (PHD finger protein 23): > 10 µM
- IC50 (TP53-binding protein 1): > 10 µM
- IC50 [2]: 4 µM
- IC50 [3]: > 10 µM
- IC50 [4]: > 10 µM
- IC50 [5]: 0.64 µM
- IC50 [6]: 0.8 µM

Compound: CCN1Cc2ccc(NC(=O)c3ccc(C(=O)N4CCC(C5CCCN5)CC4)cc3Nc3ccccc3)cc2C1 (stereo not given)
- IC50 [1]: > 10 µM
- IC50 (PHD finger protein 23): > 10 µM
- IC50 (TP53-binding protein 1): 3.5 µM
- IC50 [2]: 3.5 µM
- IC50 [3]: > 10 µM
- IC50 [4]: > 10 µM
- IC50 [5]: 0.17 µM
- IC50 [6]: 0.16 µM

Compound: O=C(c1ccc(C(=O)N2CC3CCC(C2)C3N2CCCC2)cc1)N1CCC(N2CCCC2)CC1 (stereo not given)
- IC50 [1]: > 10 µM
- IC50 (PHD finger protein 23): > 10 µM
- IC50 (TP53-binding protein 1): > 10 µM
- IC50 [2]: > 10 µM
- IC50 [3]: > 10 µM
- IC50 [4]: > 10 µM
- IC50 [5]: 0.16 µM
- IC50 [6]: 0.092 µM

Compound: O=C(c1cncc(Br)c1)N1CCC(N2CCCC2)CC1
- IC50 [1]: > 10 µM
- IC50 (PHD finger protein 23): > 10 µM
- IC50 (TP53-binding protein 1): > 10 µM
- IC50 [2]: > 10 µM
- IC50 [3]: > 10 µM
- IC50 [4]: > 10 µM
- IC50 [5]: 3.1 µM
- IC50 [6]: 4.7 µM

Compound: O=C(c1ccc(C(=O)N2CCC(N3CCCC3)CC2)c(Oc2ccccc2)c1)N1CCC(N2CCCC2)CC1
- IC50 [1]: > 10 µM
- IC50 (PHD finger protein 23): > 10 µM
- IC50 (TP53-binding protein 1): > 10 µM
- IC50 [2]: 9.3 µM
- IC50 [3]: > 10 µM
- IC50 [4]: > 10 µM
- IC50 [5]: 0.058 µM
- IC50 [6]: 0.053 µM

Compound: O=C(c1ccc(C(=O)N2CCC(N3CCCC3)CC2)o1)N1CCC(N2CCCC2)CC1
- IC50 [1]: > 10 µM
- IC50 (PHD finger protein 23): > 10 µM
- IC50 (TP53-binding protein 1): > 10 µM
- IC50 [2]: > 10 µM
- IC50 [3]: > 10 µM
- IC50 [4]: > 10 µM
- IC50 [5]: 0.53 µM
- IC50 [6]: 0.31 µM

Compound: O=C(c1ccc(C(=O)N2CCC(N3CCC3)CC2)cc1)N1CCC(N2CCC2)CC1
- IC50 [1]: > 10 µM
- IC50 (PHD finger protein 23): > 10 µM
- IC50 (TP53-binding protein 1): > 10 µM
- IC50 [2]: > 10 µM
- IC50 [3]: > 10 µM
- IC50 [4]: > 10 µM
- IC50 [5]: 0.4 µM
- IC50 [6]: 0.35 µM

Compound: O=C(NCCCN1CCCC1)c1ccc(C(=O)N2CCC(N3CCCC3)CC2)cc1
- IC50 [1]: > 10 µM
- IC50 (PHD finger protein 23): > 10 µM
- IC50 (TP53-binding protein 1): > 10 µM
- IC50 [2]: > 10 µM
- IC50 [3]: > 10 µM
- IC50 [4]: > 10 µM
- IC50 [5]: 0.68 µM
- IC50 [6]: 0.34 µM

Compound: O=C(c1ccc(C(=O)N2CCC(N3CCCC3)CC2)s1)N1CCC(N2CCCC2)CC1
- IC50 [1]: > 10 µM
- IC50 (PHD finger protein 23): > 10 µM
- IC50 (TP53-binding protein 1): > 10 µM
- IC50 [2]: > 10 µM
- IC50 [3]: > 10 µM
- IC50 [4]: > 10 µM
- IC50 [5]: 0.096 µM
- IC50 [6]: 0.068 µM

Compound: O=C(c1ccc(CN2CCC(N3CCCC3)CC2)cc1)N1CCC(N2CCCC2)CC1
- IC50 [1]: > 10 µM
- IC50 (PHD finger protein 23): > 10 µM
- IC50 (TP53-binding protein 1): > 10 µM
- IC50 [2]: 8.1 µM
- IC50 [3]: > 10 µM
- IC50 [4]: > 10 µM
- IC50 [5]: 0.14 µM
- IC50 [6]: 0.13 µM

Compound: O=C(c1ccc(C(=O)N2CCC(N3CCCC3)CC2)cc1)N1CCCC(N2CCCC2)CC1 (stereo not given)
- IC50 [1]: > 10 µM
- IC50 (PHD finger protein 23): > 10 µM
- IC50 (TP53-binding protein 1): > 10 µM
- IC50 [2]: > 10 µM
- IC50 [3]: > 10 µM
- IC50 [4]: > 10 µM
- IC50 [5]: 0.096 µM
- IC50 [6]: 0.074 µM

Compound: O=C(c1ccc(C(=O)N2CCC(N3CCOCC3)CC2)cc1)N1CCC(N2CCCC2)CC1
- IC50 [1]: > 10 µM
- IC50 (PHD finger protein 23): > 10 µM
- IC50 (TP53-binding protein 1): > 10 µM
- IC50 [2]: > 10 µM
- IC50 [3]: > 10 µM
- IC50 [4]: > 10 µM
- IC50 [5]: 1.5 µM
- IC50 [6]: 1.1 µM

Compound: O=C(c1ccc(C(=O)N2CCC(N3CCCC3)CC2)c2ccccc12)N1CCC(N2CCCC2)CC1
- IC50 [1]: > 10 µM
- IC50 (PHD finger protein 23): > 10 µM
- IC50 (TP53-binding protein 1): 10.7 µM
- IC50 [2]: 5.7 µM
- IC50 [3]: > 10 µM
- IC50 [4]: > 10 µM
- IC50 [5]: 0.072 µM
- IC50 [6]: 0.043 µM

Compound: O=C(c1ccc(C(=O)N2CCC(N3CCCC3)CC2)cc1)N1CCC(N2CCCCC2)CC1
- IC50 [1]: > 10 µM
- IC50 (PHD finger protein 23): > 10 µM
- IC50 (TP53-binding protein 1): > 10 µM
- IC50 [2]: 10 µM
- IC50 [3]: > 10 µM
- IC50 [4]: > 10 µM
- IC50 [5]: 0.23 µM
- IC50 [6]: 0.16 µM
